These results are taken from ChEMBL document CHEMBL1125579, “Relative structure-inhibition analyses of the N-benzoyl and N-(phenylsulfonyl) amino acid aldose reductase inhibitors” (J Med Chem, 1991).

The target in this assay is Aldo-keto reductase family 1 member B1 (Rattus norvegicus, UniProt P07943). The assay is described as follows: Inhibitory activity against aldose reductase in rat lens. In a few lines: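 Rat lens enzyme: 100 lenses from frozen rat eyes homogenized in distilled water and centrifuged at 5 °C; the supernatant was brought to 40% ammonium sulfate saturation and the freshly prepared supernatant was used. NADPH loss was read at 340 nm for 3 min.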
Regarding `O=C(O)CN(C(=O)c1ccc2ccccc2c1)c1ccccc1`, it took 19 µM to reach half-maximal inhibition (IC50).

In the case of `CN(CC(=O)O)C(=O)c1ccc(F)cc1`, the IC50 – broadly, the point on the concentration scale where inhibition reaches its midpoint – is 8.8 µM.

In turn, `CN(CC(=O)O)C(=O)c1ccc(NC(=O)c2ccccc2)cc1` had an IC50 of 2.8 µM.

In the case of `COc1ccc(C(=O)N(C)CC(=O)O)cc1`, the IC50 came to 6.7 µM.

`CN(CC(=O)O)C(=O)c1ccccc1` displayed an IC50 of 23 µM.

The compound `COc1ccc(C(=O)N(CC(=O)O)c2ccccc2)cc1` registered an IC50 of 3.2 µM.

For `O=C(O)CN(C(=O)c1cccc2ccccc12)c1ccccc1`, the IC50 worked out at 8.5 µM.

Regarding `O=C(O)CNC(=O)c1ccc(NC(=O)CCc2ccccc2)cc1`, the IC50 came to 45 µM.

On to `O=C(O)CNC(=O)c1ccc(NC(=O)Cc2ccccc2)cc1`, for which the IC50 is 21 µM.

Turning to `O=C(O)CN(C(=O)c1ccc([N+](=O)[O-])cc1)c1ccccc1`, it took 0.56 µM to reach half-maximal inhibition (IC50).

Regarding `O=C(O)CN(C(=O)c1ccccc1)c1ccccc1`, 6.3 µM corresponded to half-maximal inhibition (IC50).

In the case of `O=C(O)CNC(=O)c1cccc2ccccc12`, the IC50 turned out to be 220 µM.

In the case of `Cc1ccc(C(=O)N(C)CC(=O)O)cc1`, the IC50 came out at 13 µM.

For the compound `CN(CC(=O)O)C(=O)c1ccc([N+](=O)[O-])cc1`, the IC50 is 26 µM.

In turn, `CN(CC(=O)O)C(=O)c1cccc2ccccc12` registered an IC50 of 40 µM.

Take `CN(CC(=O)O)C(=O)c1ccc(N)cc1`: inhibition was half-maximal at 11 µM (IC50).

`O=C(O)CNC(=O)c1ccc(NC(=O)c2ccccc2)cc1` came in with an IC50 of 9.6 µM.

As for `O=C(O)CN(C(=O)c1ccc(F)cc1)c1ccccc1`, the IC50 amounted to 8.2 µM.

Consider `O=C(O)CNC(=O)c1ccc2ccccc2c1`, for which the IC50 was 70 µM.

For `CN(CC(=O)O)C(=O)c1ccc2ccccc2c1`, it took 19 µM to reach half-maximal inhibition (IC50).

`O=C(O)CNC(=O)c1cccc(NC(=O)c2ccccc2)c1`: the IC50 turned out to be 49 µM.

`Nc1ccc(C(=O)N(CC(=O)O)c2ccccc2)cc1` yielded an IC50 of 12 µM.

`Cc1ccc(C(=O)N(CC(=O)O)c2ccccc2)cc1` came in with an IC50 of 3.7 µM.

Compound `O=C(O)CN(C(=O)c1ccc(NC(=O)c2ccccc2)cc1)c1ccccc1` had an IC50 of 0.24 µM.
